From ChEMBL document CHEMBL5543089, “Discovery of a novel, highly potent EZH2 PROTAC degrader for targeting non-canonical oncogenic functions of EZH2” (Eur J Med Chem, 2024)
Calls of active or inactive are those of the source. No cut-off for these calls is given here.

Legend:
[1] = biological target: T1, von Hippel-Lindau disease tumor suppressor/Histone-lysine N-methyltransferase EZH2 (Homo sapiens, UniProt Q15910+P40337); test: PROTAC activity at VHL/EZH2 degradation in hMLLr AML cell line EOL1 cells assessed as protein degradation at 0.1 to 1 uM measured after 24 hrs by Western blot analysis; format: cell-based; settings: dose 0.1-1 µM
Method in brief: (§1)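 Cells were seeded at 0.5–2 million per well and treated for 24 h, or for the stated times at 300 nM in the time course. Lysis was in RIPA with protease inhibitors; ~10 μg protein was run on SDS-PAGE and blotted to PVDF. Detection used fluorescent immunoblotting for EZH2, EED and SUZ12, with β-actin as loading control. Blots are representative of two biological experiments.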

[2] = biological target: T1, von Hippel-Lindau disease tumor suppressor/Histone-lysine N-methyltransferase EZH2; test: PROTAC activity at VHL/EZH2 degradation in hMLLr AML cell line EOL1 cells assessed as protein degradation at 0.1 uM measured after 24 hrs by Western blot analysis; format: cell-based; method in brief: as §1
[3] = biological target: T1, von Hippel-Lindau disease tumor suppressor/Histone-lysine N-methyltransferase EZH2; test: PROTAC activity at VHL/EZH2 degradation in hMLLr AML cell line EOL1 cells assessed as protein degradation at 1 uM measured after 24 hrs by Western blot analysis; format: cell-based; method in brief: as §1
EOL1 = test: Anti-proliferative activity against human EOL1 cells assessed as cell viability measured after 5 days incubation by CCK-8 assay; format: functional, cell-based; settings: EOL1, 120 h
Method in brief: (§2)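 Cells plated at 3,000–10,000 per well and exposed to serial dilutions for 5 days at 37 °C. CCK-8 (1x) was added for 2–4 h, with absorbance read at 450 nm against a 690 nm reference. IC50 was taken from curve fits. Leukemia lines were grown in RPMI-1640, K562 in IMDM and MDA-MB-468 in DMEM, all with 10 % FBS. Values are means ± SD of two biological experiments (three for BT549 and MDA-MB-468).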

MV4-11 = test: Anti-proliferative activity against human MV4-11 cells assessed as cell viability measured after 5 days incubation by CCK-8 assay; format: functional, cell-based; settings: MV4-11, 120 h; method in brief: as §2
RS4-11 = test: Anti-proliferative activity against human RS4-11 cells assessed as cell viability measured after 5 days incubation by CCK-8 assay; format: functional, cell-based; settings: RS4-11, 120 h; method in brief: as §2
MDA-MB-468 = test: Anti-proliferative activity against human MDA-MB-468 cells assessed as cell growth inhibition measured after 5 days incubation by CCK-8 assay; format: functional, cell-based; settings: MDA-MB-468, 120 h; method in brief: as §2
BT-549 = test: Anti-proliferative activity against human BT-549 cells assessed as cell growth inhibition measured after 5 days incubation by CCK-8 assay; format: functional, cell-based; settings: BT-549, 120 h; method in brief: as §2

T1 sequence (P40337 whole entry, looked up): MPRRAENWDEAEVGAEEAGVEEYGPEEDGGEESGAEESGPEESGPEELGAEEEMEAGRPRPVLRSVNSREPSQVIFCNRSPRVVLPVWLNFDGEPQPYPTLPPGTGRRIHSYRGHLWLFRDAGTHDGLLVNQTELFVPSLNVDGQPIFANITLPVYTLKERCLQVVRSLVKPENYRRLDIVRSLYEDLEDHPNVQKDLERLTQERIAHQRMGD
T1 sequence (Q15910 whole entry, looked up): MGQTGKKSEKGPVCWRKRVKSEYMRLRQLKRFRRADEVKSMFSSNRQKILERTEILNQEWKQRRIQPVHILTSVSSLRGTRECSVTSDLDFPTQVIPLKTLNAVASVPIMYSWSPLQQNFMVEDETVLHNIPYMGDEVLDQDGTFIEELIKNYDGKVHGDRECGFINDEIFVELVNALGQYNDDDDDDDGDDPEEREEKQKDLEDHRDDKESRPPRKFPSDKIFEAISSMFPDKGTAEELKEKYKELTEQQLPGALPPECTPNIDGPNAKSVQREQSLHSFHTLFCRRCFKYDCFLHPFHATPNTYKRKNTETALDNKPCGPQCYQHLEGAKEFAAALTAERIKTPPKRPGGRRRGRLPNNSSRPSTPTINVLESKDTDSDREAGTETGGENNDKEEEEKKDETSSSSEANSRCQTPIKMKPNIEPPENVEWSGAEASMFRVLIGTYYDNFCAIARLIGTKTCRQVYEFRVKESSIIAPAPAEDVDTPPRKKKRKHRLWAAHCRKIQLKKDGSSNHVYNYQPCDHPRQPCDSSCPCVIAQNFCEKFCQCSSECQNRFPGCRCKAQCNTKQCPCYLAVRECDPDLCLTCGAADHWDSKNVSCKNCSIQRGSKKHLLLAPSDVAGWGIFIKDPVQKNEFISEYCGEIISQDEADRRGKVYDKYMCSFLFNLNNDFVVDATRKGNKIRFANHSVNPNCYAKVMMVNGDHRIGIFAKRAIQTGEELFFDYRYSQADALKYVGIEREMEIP

| Activity [1] | IC50 (MV4-11) | IC50 (RS4-11) | Structure (SMILES) | IC50 (EOL1) | further results |
| --- | --- | --- | --- | --- | --- |
| Active |  |  | CCN(c1cc(-c2ccc(CN3CCN(CCC(=O)NCCCCCCCC(=O)N[C@H](C(=O)N4C[C@H](O)C[C@H]4C(=O)NCc4ccc(-c5scnc5C)cc4)C(C)(C)C)CC3)cc2)cc(C(=O)NCc2c(C)cc(C)[nH]c2=O)c1C)C1CCOCC1 |  |  |
|  |  |  | CCN(c1cc(-c2ccc(CN3CCN(CCC(=O)NCCCCCCCCCC(=O)N[C@H](C(=O)N4C[C@H](O)C[C@H]4C(=O)NCc4ccc(-c5scnc5C)cc4)C(C)(C)C)CC3)cc2)cc(C(=O)NCc2c(C)cc(C)[nH]c2=O)c1C)C1CCOCC1 |  | Activity [2]: 100%; Activity [3]: Active |
| Active |  |  | CCN(c1cc(-c2ccc(CN3CCN(CCC(=O)NCCCCCCCCC(=O)N[C@H](C(=O)N4C[C@H](O)C[C@H]4C(=O)NCc4ccc(-c5scnc5C)cc4)C(C)(C)C)CC3)cc2)cc(C(=O)NCc2c(C)cc(C)[nH]c2=O)c1C)C1CCOCC1 |  |  |
|  | 1 µM | 1.4 µM | CCN(c1cc(-c2ccc(CN3CCN(C(=O)CCCCCCCC(=O)N[C@H](C(=O)N4C[C@H](O)C[C@H]4C(=O)NCc4ccc(-c5scnc5C)cc4)C(C)(C)C)CC3)cc2)cc(C(=O)NCc2c(C)cc(C)[nH]c2=O)c1C)C1CCOCC1 | 0.42 µM |  |
|  | 5.5 µM | 5 µM | CCN(c1cc(-c2ccc(CN3CCN(CCCCCCCOc4cccc5c4C(=O)N(C4CCC(=O)NC4=O)C5=O)CC3)cc2)cc(C(=O)NCc2c(C)cc(C)[nH]c2=O)c1C)C1CCOCC1 (stereo unspecified) | 3.7 µM |  |
| inactive |  |  | CCN(c1cc(-c2ccc(CN3CCN(CCC(=O)NCCCCCCC(=O)N[C@H](C(=O)N4C[C@H](O)C[C@H]4C(=O)NCc4ccc(-c5scnc5C)cc4)C(C)(C)C)CC3)cc2)cc(C(=O)NCc2c(C)cc(C)[nH]c2=O)c1C)C1CCOCC1 |  |  |
|  | 0.46 µM | 0.65 µM | Cc1cc(C)c(CNC(=O)c2cc(-c3ccc(N4CCN(CCCCCCCCCc5cn(CCOCCOCCOCCOCCOCCOCCNc6cccc7c6C(=O)N(C6CCC(=O)NC6=O)C7=O)nn5)CC4)nc3)cc3c2cnn3C(C)C)c(=O)[nH]1 (stereo unspecified) | 1 µM |  |
| inactive |  |  | CCN(c1cc(-c2ccc(CN3CCN(CCC(=O)NCCCCC(=O)N[C@H](C(=O)N4C[C@H](O)C[C@H]4C(=O)NCc4ccc(-c5scnc5C)cc4)C(C)(C)C)CC3)cc2)cc(C(=O)NCc2c(C)cc(C)[nH]c2=O)c1C)C1CCOCC1 |  |  |
|  | > 10 µM | 4.07 µM | CCN(c1cc(-c2ccc(OCCCOCC(=O)N[C@H](C(=O)N3C[C@H](O)C[C@H]3C(=O)NCc3ccc(-c4scnc4C)cc3)C(C)(C)C)cc2)cc(C(=O)NCc2c(C)cc(C)[nH]c2=O)c1C)C1CCOCC1 | 5.4 µM |  |
| inactive |  |  | CCN(c1cc(-c2ccc(CN3CCN(CCC(=O)NCCCCCC(=O)N[C@H](C(=O)N4C[C@H](O)C[C@H]4C(=O)NCc4ccc(-c5scnc5C)cc4)C(C)(C)C)CC3)cc2)cc(C(=O)NCc2c(C)cc(C)[nH]c2=O)c1C)C1CCOCC1 |  |  |
|  |  |  | CCN(c1cc(-c2ccc(CN3CCOCC3)cc2)cc(C(=O)NCc2c(C)cc(C)[nH]c2=O)c1C)C1CCOCC1 [TAZEMETOSTAT] |  | IC50 (MDA-MB-468): > 2.5 µM; IC50 (BT-549): > 10 µM |
